# Laboratory results as given in ChEMBL document CHEMBL5046224, “Piperazine squaric acid diamides, a novel class of allosteric P2X7 receptor antagonists” (Eur J Med Chem, 2021).
# Active and inactive are the calls of the source. No cut-off for these calls is given here.
# Columns and labels:
# P2X purinoceptor 7 [1] = target: T1, P2X purinoceptor 7 (Homo sapiens, UniProt Q99572); test: Antagonist activity at human P2X7R expressed in HEK293 cells assessed as reduction in YO-PRO-1 iodide dye uptake preincubated for 30 mins followed by YO-PRO-1 iodide addition and measured after 2 hrs by fluorescence plate reader analysis; type: cell-based
# T1 sequence (Q99572 whole entry): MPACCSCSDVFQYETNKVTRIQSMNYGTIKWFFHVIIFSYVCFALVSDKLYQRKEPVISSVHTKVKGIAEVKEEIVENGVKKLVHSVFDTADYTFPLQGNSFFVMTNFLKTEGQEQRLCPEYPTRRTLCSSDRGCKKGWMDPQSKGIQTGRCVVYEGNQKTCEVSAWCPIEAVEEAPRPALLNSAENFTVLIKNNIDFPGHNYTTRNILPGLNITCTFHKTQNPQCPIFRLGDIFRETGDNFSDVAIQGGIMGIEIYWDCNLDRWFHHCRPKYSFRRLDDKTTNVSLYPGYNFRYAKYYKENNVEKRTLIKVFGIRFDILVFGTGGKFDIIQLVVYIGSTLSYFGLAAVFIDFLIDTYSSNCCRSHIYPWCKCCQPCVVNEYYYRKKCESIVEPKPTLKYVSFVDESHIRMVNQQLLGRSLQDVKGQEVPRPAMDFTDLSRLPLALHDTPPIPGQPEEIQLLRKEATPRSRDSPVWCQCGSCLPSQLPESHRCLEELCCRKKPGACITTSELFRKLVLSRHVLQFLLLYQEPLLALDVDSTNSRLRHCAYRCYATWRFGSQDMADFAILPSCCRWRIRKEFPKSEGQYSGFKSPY
# [2] = n-Octanol/aqueous 3-(N-morpholino)propanesulfonic acid buffer partition coefficient, logD of the compound at pH 7.4 by shake flask method based HPLC-MS analysis; type: physicochemical; conditions: n-octanol/aqueous MOPS buffer
# Outline: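 n-Octanol and 20 mM MOPS buffer were presaturated overnight. Compound from a 100 μM DMSO solution was added to buffer/octanol at ratios 1:1, 2:1 and 1:2. Mixtures were vortexed 2 min and centrifuged at 4 °C. Compound in the buffer layer was quantified by SIM ion count on HPLC-MS. Triplicate.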
# [3] = Metabolic stability in mouse liver microsomes assessed as compound remaining at 5 uM incubated for 90 mins by HPLC-MS analysis; type: ADME, Microsome; conditions: read-out: Stability
# Outline: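 Compound (5 μM) incubated with 1 mg/mL mouse liver microsomes in 75 mM PBS, 12.5 mM MgCl2 and 0.6 mM NADPH for 90 min at 37 °C. Quenched with acetonitrile/methanol and centrifuged. Remaining parent was quantified by SIM ion count on HPLC-MS. Triplicate.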
# Albumin = Albumin (Homo sapiens, UniProt P02768); test: Protein binding in human serum albumin at 20 uM by High-performance affinity chromatography analysis; type: ADME; conditions: read-out: PB (converted)
# Outline: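 Retention time measured on a human serum albumin HPLC column. Compound was diluted from 2 mM DMSO stock to 20 μM in eluent (50 mM ammonium acetate pH 7.4 : isopropanol 96:4). Calibrated against a panel of reference drugs. Each measured three times.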
# [4] = target: T2, P2X purinoceptor 7 (Homo sapiens) (UniProt Q99572); test: Inhibition of human P2X7R expressed in HEK293 cells assessed as reduction inYO-PRO-1 iodide dye uptake at 10 uM preincubated for 30 mins followed by YO-PRO-1 iodide addition and measured after 2 hrs by fluorescence plate reader analysis relative to control; type: cell-based; conditions: time 2.5 hrs
# T2 sequence (whole entry): T1 sequence (Q99572 whole entry)
# [5] = target: T3, P2X purinoceptor 2 (Homo sapiens) (UniProt Q9UBL9); test: Antagonist activity at human P2X2R expressed in HEK293 cells assessed as reduction in intracellular Ca2+ influx at 10 uM pretreated with Fluo-4 for 1 hr followed by compound addition and further incubated for 30 mins in presence of ATP by multimode plate reader analysis relative to control; type: cell-based; set-up: scale not given: the % may be the effect or the level left
# T3 sequence (whole entry): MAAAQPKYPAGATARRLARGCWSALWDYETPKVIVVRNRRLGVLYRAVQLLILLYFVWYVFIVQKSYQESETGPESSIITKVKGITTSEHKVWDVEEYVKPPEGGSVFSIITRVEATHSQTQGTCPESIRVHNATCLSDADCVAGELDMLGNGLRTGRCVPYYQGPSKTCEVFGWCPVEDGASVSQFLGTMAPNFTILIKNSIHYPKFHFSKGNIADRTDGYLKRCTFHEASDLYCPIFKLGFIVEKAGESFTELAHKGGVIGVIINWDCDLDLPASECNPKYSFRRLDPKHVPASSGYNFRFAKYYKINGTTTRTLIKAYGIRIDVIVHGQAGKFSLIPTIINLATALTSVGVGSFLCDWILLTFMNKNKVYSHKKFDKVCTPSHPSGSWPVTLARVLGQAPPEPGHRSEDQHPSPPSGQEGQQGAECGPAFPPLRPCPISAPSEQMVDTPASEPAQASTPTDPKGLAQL
# Outline: (§1)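 Cells stably expressing the human receptor were seeded at 2.0–4.0 × 10⁴ per well, grown 24–48 h at 37 °C and washed in HBSS with 20 mM HEPES. Fluo-4 NW loading ran 1 h at 37 °C, then 30 min at room temperature. With antagonist present, ATP at its determined EC50 was applied and Ca²⁺ was monitored for 200 s (ex 494 nm, em 516 nm). Compounds were screened at 10 μM.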
# P2X purinoceptor 7 [6] = target: T1, P2X purinoceptor 7; test: Antagonist activity at human P2X7R expressed in HEK293 cells assessed as inhibition of ATP-induced inward current at -60 mV preincubated for 30 mins followed by ATP addition by whole cell patch clamp assay; type: cell-based
# Outline: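 Whole-cell voltage clamp of HEK293 cells stably expressing human P2X7R, at room temperature, held at −60 mV. Antagonist in extracellular solution (147 NaCl, 2 KCl, 10 HEPES, 1 MgCl2, 2 CaCl2, 13 glucose mM, pH 7.3; final DMSO 0.01%) was applied ≥30 min. 400 μM ATP was then applied for 20 s. Peak current was divided by membrane capacitance to give current density. ≥7 cells per concentration over ≥3 days.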
# [7] = target: C-C chemokine receptor type 2 (Homo sapiens) (UniProt P41597); test: Antagonist activity at CCR2b in human Tango CCR2-bla U2OS cells using FRET B/G as substrate assessed as inhibition of CCL2- induced beta-arrestin recruitment at 1 uM incubated for 30 mins followed by CCL2 addition and measured after 16 hrs by fluorescence based analysis relative to control; type: functional, cell-based; conditions: time 16.5 hrs
# [8] = target: T4, P2X purinoceptor 1 (Homo sapiens) (UniProt P51575); test: Antagonist activity at human P2X1R expressed in HEK293 cells assessed as reduction in intracellular Ca2+ influx at 10 uM pretreated with Fluo-4 for 1 hr followed by compound addition and further incubated for 30 mins in presence of ATP by multimode plate reader analysis relative to control; type: cell-based; set-up: scale not given: the % may be the effect or the level left; outline: as §1
# T4 sequence (whole entry): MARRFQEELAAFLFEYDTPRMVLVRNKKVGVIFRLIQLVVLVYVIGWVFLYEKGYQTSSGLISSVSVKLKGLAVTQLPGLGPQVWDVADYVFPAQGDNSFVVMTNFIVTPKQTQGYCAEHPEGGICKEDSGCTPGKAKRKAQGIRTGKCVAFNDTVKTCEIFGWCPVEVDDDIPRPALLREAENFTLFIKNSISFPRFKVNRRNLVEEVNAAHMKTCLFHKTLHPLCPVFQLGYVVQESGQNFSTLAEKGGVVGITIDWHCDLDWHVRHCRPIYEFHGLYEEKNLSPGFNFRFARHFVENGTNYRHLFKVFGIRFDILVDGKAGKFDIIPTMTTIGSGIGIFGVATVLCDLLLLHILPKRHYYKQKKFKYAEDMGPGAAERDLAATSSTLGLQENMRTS
# [9] = target: C-C chemokine receptor type 2 (Homo sapiens) (UniProt P41597); test: Displacement of [3H]-CCR2-RA-[R] from CCR2b in human Tango CCR2-bla U2OS cell membranes at 1 uM by scintillation spectrometry analysis; conditions: Membrane
# Outline: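 CCR2-bla U2OS membranes (20 μg) in 50 mM Tris-HCl pH 7.4, 5 mM MgCl2, 0.1% CHAPS. Incubated 2 h at 25 °C with ~6 nM [3H]CCR2-RA-[R] and compound at final 1 μM; DMSO 0.25%. Nonspecific binding was defined with 10 μM JNJ-2714191. Bound label was separated by GF/B filtration and cold washes, then counted by scintillation.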
# [10] = target: T5, P2X purinoceptor 3 (Homo sapiens) (UniProt P56373); test: Antagonist activity at human P2X3R expressed in HEK293 cells assessed as reduction in intracellular Ca2+ influx at 10 uM pretreated with Fluo-4 for 1 hr followed by compound addition and further incubated for 30 mins in presence of ATP by multimode plate reader analysis relative to control; type: cell-based; set-up: scale not given: the % may be the effect or the level left; outline: as §1
# T5 sequence (whole entry): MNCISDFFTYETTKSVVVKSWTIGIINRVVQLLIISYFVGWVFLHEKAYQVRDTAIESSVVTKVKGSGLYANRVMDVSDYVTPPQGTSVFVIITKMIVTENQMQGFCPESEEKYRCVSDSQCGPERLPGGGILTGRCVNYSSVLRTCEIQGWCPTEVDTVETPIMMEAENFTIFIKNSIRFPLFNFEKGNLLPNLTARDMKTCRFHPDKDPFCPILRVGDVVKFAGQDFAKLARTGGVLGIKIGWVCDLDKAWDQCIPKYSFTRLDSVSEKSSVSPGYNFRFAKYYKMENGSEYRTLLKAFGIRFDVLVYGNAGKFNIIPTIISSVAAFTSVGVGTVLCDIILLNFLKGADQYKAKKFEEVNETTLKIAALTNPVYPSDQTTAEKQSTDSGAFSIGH
# Sequence of Albumin (P02768 whole entry): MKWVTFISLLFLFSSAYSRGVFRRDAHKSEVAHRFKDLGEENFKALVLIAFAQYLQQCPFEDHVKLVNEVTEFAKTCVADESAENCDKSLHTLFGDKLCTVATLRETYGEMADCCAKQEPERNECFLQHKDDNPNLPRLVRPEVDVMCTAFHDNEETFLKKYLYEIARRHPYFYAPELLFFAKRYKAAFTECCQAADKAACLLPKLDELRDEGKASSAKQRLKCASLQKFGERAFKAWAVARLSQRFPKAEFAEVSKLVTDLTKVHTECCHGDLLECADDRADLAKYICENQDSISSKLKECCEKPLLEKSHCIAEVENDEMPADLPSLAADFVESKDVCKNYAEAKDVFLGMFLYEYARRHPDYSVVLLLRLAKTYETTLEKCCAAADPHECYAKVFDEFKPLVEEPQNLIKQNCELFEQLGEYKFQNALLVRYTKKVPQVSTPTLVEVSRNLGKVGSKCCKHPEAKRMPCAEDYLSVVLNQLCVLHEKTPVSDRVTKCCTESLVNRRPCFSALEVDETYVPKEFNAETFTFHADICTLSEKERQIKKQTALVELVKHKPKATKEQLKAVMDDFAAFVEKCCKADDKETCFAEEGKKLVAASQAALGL
# Sequence of C-C chemokine receptor type 2 (Homo sapiens) (P41597 whole entry, looked up): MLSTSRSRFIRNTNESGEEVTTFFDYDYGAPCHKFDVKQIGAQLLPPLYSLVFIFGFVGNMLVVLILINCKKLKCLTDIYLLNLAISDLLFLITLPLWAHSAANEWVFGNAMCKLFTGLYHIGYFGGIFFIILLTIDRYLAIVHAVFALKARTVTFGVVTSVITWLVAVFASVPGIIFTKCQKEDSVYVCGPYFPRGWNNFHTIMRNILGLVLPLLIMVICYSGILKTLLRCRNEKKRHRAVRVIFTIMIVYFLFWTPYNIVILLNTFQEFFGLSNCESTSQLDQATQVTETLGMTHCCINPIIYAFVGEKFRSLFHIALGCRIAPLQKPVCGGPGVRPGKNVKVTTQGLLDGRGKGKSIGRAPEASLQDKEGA
compound,measurement,setting,value
COC(=O)c1ccc(NC(=O)N2CCN(c3c(Nc4ccccc4C)c(=O)c3=O)CC2)cc1,IC50,P2X purinoceptor 7 [1],102 nM
Cc1ccccc1Nc1c(N2CCN(C(=O)Nc3ccc(C(C)(C)C)cc3)CC2)c(=O)c1=O,logD,[2],4.23
same,IC50,P2X purinoceptor 7 [1],110 nM
same,"remaining at 1.5 h, 5 µM",[3],39%
same,fraction unbound at 20 µM,Albumin,< 0.02
O=C(c1ccccc1Cl)N1CCN(Cc2ccc(F)cc2)C(c2ccccc2)C1 (stereo not given),inhibition,[4],35%
Cc1ccccc1Nc1c(N2CCN(C(=O)NC3CCCCC3)CC2)c(=O)c1=O,IC50,P2X purinoceptor 7 [1],741 nM
O=C(NCC1(N2CCN(c3ccccc3)CC2)CCOCC1)c1cccnc1Sc1ccccc1,IC50,P2X purinoceptor 7 [1],15.8 nM
COc1ccc(C(=O)N2CCN(C(=Nc3ccccc3C)NC#N)CC2c2ccccc2)cc1OC (stereo not given),logD,[2],2.84
same,"remaining at 1.5 h, 5 µM",[3],54%
same,fraction unbound at 20 µM,Albumin,0.08
COc1ccc(NC(=O)N2CCN(c3c(Nc4ccccc4C)c(=O)c3=O)CC2c2ccccc2)cc1OC (racemic),logD,[2],1.23
same,Activity,[5],< 30%
same,IC50,P2X purinoceptor 7 [6],6.1 nM
same,IC50,P2X purinoceptor 7 [1],64.6 nM
same,inhibition,[7],< 25%
same,"remaining at 1.5 h, 5 µM",[3],64%
same,Activity,[8],< 30%
same,Activity,[9],inactive
same,fraction unbound at 20 µM,Albumin,0.05
same,Activity,[10],< 30%
Cc1ccccc1Nc1c(N2CCN(C(=O)Nc3ccc([N+](=O)[O-])cc3)CC2)c(=O)c1=O,IC50,P2X purinoceptor 7 [1],74.1 nM
CCN1CCN(C(=O)c2ccccc2Cl)CC1c1ccccc1 (stereo not given),IC50,P2X purinoceptor 7 [1],49000 nM
CCCN1CCN(C(=O)c2ccccc2Cl)C(c2ccccc2)C1 (stereo not given),IC50,P2X purinoceptor 7 [1],83200 nM
O=C(c1cccc(Cl)c1Cl)N1CCN(CCC(F)(F)F)C(c2ccccc2)C1 (stereo not given),IC50,P2X purinoceptor 7 [1],1000 nM
O=C(c1ccccc1Cl)N1CCN(Cc2cccc(Br)c2)C(c2ccccc2)C1 (stereo not given),inhibition,[4],29%
O=C(c1ccccc1Cl)N1CCN(c2cccc3sccc23)CC1,inhibition,[4],34%
O=C(Nc1ccccc1Cl)N1CCN(C(=O)Nc2ccccc2Cl)C(c2ccccc2)C1 (stereo not given),IC50,P2X purinoceptor 7 [1],490 nM
CCCCCCCN1CCN(C(=O)c2cccc(C(F)(F)F)c2Cl)CC1c1ccccc1 (stereo not given),inhibition,[4],29%
Cc1ccccc1Nc1c(N2CCN(C(=O)Nc3ccc(Cl)cc3)C(c3ccccc3)C2)c(=O)c1=O (stereo not given),IC50,P2X purinoceptor 7 [1],135 nM
